Activity calls are given as the source filed them. The calls are words filed in the database; no cut-off is given here.
Tests used:
[1] = target: T1, ATP-dependent Clp protease proteolytic subunit (Staphylococcus aureus (strain NCTC 8325)) (UniProt Q2G036); experiment: Inhibition of recombinant Staphylococcus aureus NCTC 8325 peptidase activity of clpP expressed in Escherichia coli BL21 at 10 to 40 uM after 10 mins using SLY-AMC as substrate by fluorescence assay
T1 sequence (whole entry): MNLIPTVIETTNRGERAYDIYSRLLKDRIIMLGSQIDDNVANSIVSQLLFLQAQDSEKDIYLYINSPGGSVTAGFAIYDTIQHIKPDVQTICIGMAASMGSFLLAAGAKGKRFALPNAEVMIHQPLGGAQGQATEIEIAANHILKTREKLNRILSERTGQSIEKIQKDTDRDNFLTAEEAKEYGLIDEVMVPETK
In short: (§1)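 Recombinant S. aureus ClpP (Strep-tag purified from E. coli BL21), 2 µg, preincubated 10 min at room temperature with lactone or DMSO in 50 mM MES, 100 mM KCl, pH 7.0. SLY-AMC added at 0.2 mM final, 2% DMSO final. Fluorescence read at ex 340/em 450 nm. At least triplicates; EC50 from curve fitting.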

[2] = target: T2, ATP-dependent Clp protease proteolytic subunit (Staphylococcus aureus (strain NCTC 8325), UniProt Q2G036); experiment: Inhibition of recombinant Staphylococcus aureus NCTC 8325 peptidase activity of clpP expressed in Escherichia coli BL21 after 10 mins using SLY-AMC as substrate by fluorescence assay; in short: as §1
T2 sequence (Q2G036 whole entry): T1 sequence (whole entry)

Staphylococcus aureus [3] = experiment: Antivirulence activity against Staphylococcus aureus NCTC 8325-4 in sheep RBC assessed as inhibition of hemolysis in agar plate by measuring hemolysin level after overnight incubation by serial dilution agar plate assay; assay type: functional, organism-based
In short: (§2)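 S. aureus NCTC 8325 inoculated onto 5.5 mm card discs on 5% sheep blood agar plates, together with serial dilutions of β-lactone in DMSO, and incubated overnight at 37 °C. Hemolysis zones were measured and normalized to the DMSO control. Compound stocks were kept in DMSO at -20 °C.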

Staphylococcus aureus [4] = experiment: Growth inhibition of Staphylococcus aureus NCTC 8325 at 1 mM after 9 hrs; assay type: functional, organism-based
In short: (§3)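 Overnight cultures diluted 1:100 in LB (P. aeruginosa, E. coli) or BHB (S. aureus, S. epidermidis, E. faecalis). 100 µL treated with 1 µL of 100 mM lactone stock or DMSO control. Shaken in 96-well plates for 9 h at 37 °C, then OD600 read. Triplicates.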

[5] = system: Staphylococcus epidermidis; experiment: Growth inhibition of Staphylococcus epidermidis RP62A at 1 mM after 9 hrs; assay type: functional; in short: as §3
Pseudomonas aeruginosa = experiment: Growth inhibition of Pseudomonas aeruginosa PAO1 at 1 mM after 9 hrs; assay type: functional, organism-based; in short: as §3
Enterococcus faecalis = experiment: Growth inhibition of Enterococcus faecalis OG1RF at 1 mM after 9 hrs; assay type: functional; in short: as §3
Escherichia coli = experiment: Growth inhibition of Escherichia coli K-12 at 1 mM after 9 hrs; assay type: functional, organism-based; in short: as §3
[6] = Cytotoxicity against mouse NIH/3T3 cells assessed as cell viability at 200 to 1000 uM after 24 hrs by MTT assay; assay type: cell-based, NIH3T3; conditions: read-out: Activity
In short: (§4)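 NIH3T3 cells in DMEM (4 mM glutamine) + 10% FCS, plated at 1.5×10^3/well and cultured 24 h to 30-40% confluence. Lactones diluted 1:100 from DMSO stocks into fresh medium; cells exposed 24 h. MTT (5 mg/ml stock) added for 2 h, cells lysed in DMSO, OD at 570 nm with 630 nm background subtraction.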

NIH3T3 [7] = experiment: Cytotoxicity against mouse NIH/3T3 cells assessed as cell viability up to 1 mM after 24 hrs by MTT assay; assay type: cell-based; conditions: nih3t3, 24 h; in short: as §4
HaCaT = experiment: Cytotoxicity against human HaCaT cells assessed as cell viability after 24 hrs by MTT assay; assay type: cell-based
In short: (§5)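 MTT read-out after 24 h exposure. NIH3T3 grown in DMEM (4 mM glutamine) + 10% FCS and plated at 1.5×10^3/well; HaCat grown in calcium-free DMEM (2 mM glutamine) + 10% dialyzed FCS and plated at 4.5×10^3/well. Cells cultured 24 h to 30-40% confluence. Lactones diluted 1:100 from DMSO stocks into fresh medium. MTT added for 2 h, formazan dissolved in DMSO, OD 570 nm minus 630 nm.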

[8] = target: T1, ATP-dependent Clp protease proteolytic subunit (Staphylococcus aureus (strain NCTC 8325)); experiment: Displacement of U1P from clpP in live Staphylococcus aureus NCTC 8325 cells after 1 hr using rhodamine-azide by SDS PAGE fluorescence analysis
Staphylococcus aureus [9] = experiment: Antivirulence activity against Staphylococcus aureus NCTC 8325-4 in sheep RBC assessed as inhibition of hemolysis in liquid medium by measuring hemolysin level after overnight incubation by spent culture supernatant assay
NIH3T3 [10] = experiment: Cytotoxicity against mouse NIH/3T3 cells assessed as cell viability after 24 hrs by MTT assay; assay type: cell-based; conditions: NIH3T3, 24 h; in short: as §5
Staphylococcus aureus [11] = experiment: Antivirulence activity against Staphylococcus aureus NCTC 8325-4 in sheep RBC assessed as inhibition of hemolysis in blood agar plate by measuring hemolysin level after overnight incubation by serial dilution agar plate assay; assay type: functional, organism-based; in short: as §2
Staphylococcus aureus [12] = experiment: Antivirulence activity against Staphylococcus aureus NCTC 8325-4 in sheep RBC assessed as inhibition of hemolysis in liquid medium by measuring hemolysin level at 100 uM after overnight incubation by spent culture supernatant assay relative to control
[13] = target: T1, ATP-dependent Clp protease proteolytic subunit (Staphylococcus aureus (strain NCTC 8325)); experiment: Inhibition of recombinant Staphylococcus aureus NCTC 8325 peptidase activity of clpP expressed in Escherichia coli BL21 at 200 to 800 uM after 10 mins using SLY-AMC as substrate by fluorescence assay; in short: as §1
Staphylococcus aureus [14] = experiment: Antivirulence activity against Staphylococcus aureus NCTC 8325 in sheep RBC assessed as inhibition of hemolysis in blood agar plate at 100 uM by measuring hemolysin level after overnight incubation by serial dilution agar plate assay

SMILES	inhibition [1] [%]	EC50 [2] [µM]	ED50 (Staphylococcus aureus [3]) [nmol]	EC50 (HaCaT) [µM]	Activity [8]	EC50 (Staphylococcus aureus [9]) [µM]	Activity (Staphylococcus aureus [11])	inhibition [13]	Activity (Staphylococcus aureus [14])	other results
C=CCCCCCCC[C@H]1C(=O)O[C@@H]1CCc1ccccc1 (racemic)	30	3.4	7	91	Active	11				growth inhibition (GI) (Staphylococcus aureus [4]): inactive; growth inhibition (GI) [5]: inactive; growth inhibition (GI) (Pseudomonas aeruginosa): inactive; growth inhibition (GI) (Enterococcus faecalis): inactive; growth inhibition (GI) (Escherichia coli): inactive; viability at 24 h, up to 1000 µM [6]: 80%; Activity (NIH3T3 [7]): Non-toxic
C=CCCCCCCC[C@H]1C(=O)O[C@@H]1CCc1cccnc1 (racemic)		4.5	15	75	Active	43				EC50 (NIH3T3 [10]): 50 µM
C=CCCCCCCC[C@H]1C(=O)O[C@@H]1CCCCCNC(=O)c1ccc(N(C)C)cc1 (racemic)	70	5.4			Active		inactive			inhibition at 100 µM (Staphylococcus aureus [12]): 20%
C=CCCCCCCCC[C@H]1OC(=O)[C@@H]1CCCCCCCCCNC(=O)OC(C)(C)C (racemic)							inactive	inactive	inactive	
C=CCCCCCCC[C@H]1C(=O)O[C@@H]1CCCCCCCCCCCNC(=O)OC(C)(C)C (racemic)							inactive	inactive	inactive	
CCCCCCCCCCCC[C@H]1C(=O)O[C@@H]1CCc1ccccc1 (racemic)							inactive	inactive	inactive	

Reference: ChEMBL document CHEMBL1933002, “Development and characterization of improved β-lactone-based anti-virulence drugs targeting ClpP” (Bioorg Med Chem, 2012)
